Source: ChEMBL document CHEMBL1134636, “Structure-activity studies on nociceptin analogues: ORL1 receptor binding and biological activity of cyclic disulfide-containing analogues of nociceptin peptides” (J Med Chem, 2001)
Peptide text beside a SMILES is read from it.

Experiments:
[1] = target: T1, Nociceptin receptor (Homo sapiens, UniProt P41146); test: Efficacy for human ORL1 receptor expressing HEK293 cell membrane; type: functional, cell-based
Procedure, shortened: (§1)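 Membranes from HEK-293 cells expressing human ORL1 (10 μg) were incubated for 30 min at 24 °C with peptides (0.01 nM to 10 μM) in 20 mM HEPES pH 7.4 with 100 mM NaCl, 10 mM MgCl₂, 1 mM EDTA, 5 μM GDP and 400 pM [³⁵S]GTPγS. Binding was read with WGA-coated SPA beads.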

[2] = target: T1, Nociceptin receptor; test: Efficacy for human ORL1 receptor expressing HEK293 cells; type: functional, cell-based; procedure, shortened: as §1
[3] = target: T1, Nociceptin receptor; test: Displacement of [3H]NC from human ORL1 receptor expressing HEK293 cell membrane; type: cell membranes

T1 sequence (P41146 whole entry): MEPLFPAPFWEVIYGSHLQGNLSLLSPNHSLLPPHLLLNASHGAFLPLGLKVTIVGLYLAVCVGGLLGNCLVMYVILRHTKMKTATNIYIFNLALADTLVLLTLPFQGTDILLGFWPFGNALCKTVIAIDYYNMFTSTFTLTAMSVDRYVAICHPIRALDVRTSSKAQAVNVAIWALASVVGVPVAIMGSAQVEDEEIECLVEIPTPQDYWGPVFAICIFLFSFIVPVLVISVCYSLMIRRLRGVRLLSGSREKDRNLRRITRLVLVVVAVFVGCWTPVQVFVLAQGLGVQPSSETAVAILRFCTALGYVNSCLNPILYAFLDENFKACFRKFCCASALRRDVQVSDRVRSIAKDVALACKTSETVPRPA

Structure (SMILES)	Emax [1]	EC50 ([2]; hek293)	IC50 ([3]; hek293)	EC50 [2]	IC50 [3]
C[C@H](NC(=O)[C@H](CO)NC(=O)[C@H](CCCCN)NC(=O)[C@H](CCCN=C(N)N)NC(=O)[C@H](C)NC(=O)[C@H](CS)NC(=O)[C@@H](NC(=O)[C@H](Cc1ccccc1)NC(=O)CNC(=O)CNC(=O)[C@H](Cc1ccccc1)NC(=O)[C@@H](N)CS)[C@@H](C)O)C(=O)N[C@@H](CCCN=C(N)N)C(=O)N[C@@H](CCCCN)C(N)=O (H-CFGGFTCARKSARK-NH2)	12%	–	–	–	–
C[C@H](NC(=O)CNC(=O)[C@@H](NC(=O)[C@H](Cc1ccccc1)NC(=O)CNC(=O)CNC(=O)[C@H](Cc1ccccc1)NC(=O)[C@@H](N)CS)[C@@H](C)O)C(=O)N[C@@H](CCCN=C(N)N)C(=O)N[C@@H](CCCCN)C(=O)N[C@@H](CS)C(=O)N[C@@H](C)C(=O)N[C@@H](CCCN=C(N)N)C(=O)N[C@@H](CCCCN)C(N)=O (H-CFGGFTGARKCARK-NH2)	59%	–	–	–	–
C[C@H](NC(=O)CNC(=O)[C@@H](NC(=O)[C@H](Cc1ccccc1)NC(=O)CNC(=O)CNC(=O)[C@H](Cc1ccccc1)NC(=O)[C@@H](N)CS)[C@@H](C)O)C(=O)N[C@@H](CCCNC(=N)N)C(=O)N[C@@H](CCCCN)C(=O)N[C@@H](CO)C(=O)N[C@@H](CS)C(=O)N[C@@H](CCCNC(=N)N)C(=O)N[C@@H](CCCCN)C(N)=O (H-CFGGFTGARKSCRK-NH2)	–	0.286 µM	1.29 µM	–	–
C[C@H](NC(=O)[C@H](CO)NC(=O)[C@H](CCCCN)NC(=O)[C@H](CCCNC(=N)N)NC(=O)[C@H](CS)NC(=O)CNC(=O)[C@@H](NC(=O)[C@H](Cc1ccccc1)NC(=O)CNC(=O)CNC(=O)[C@H](Cc1ccccc1)NC(=O)[C@@H](N)CS)[C@@H](C)O)C(=O)N[C@@H](CCCNC(=N)N)C(=O)N[C@@H](CCCCN)C(N)=O (H-CFGGFTGCRKSARK-NH2)	–	> 10 µM	2.71 µM	–	–
C[C@H](NC(=O)[C@H](CS)NC(=O)[C@H](CCCCN)NC(=O)[C@H](CCCN=C(N)N)NC(=O)[C@H](C)NC(=O)[C@H](CS)NC(=O)[C@@H](NC(=O)[C@H](Cc1ccccc1)NC(=O)CNC(=O)CNC(=O)[C@@H](N)Cc1ccccc1)[C@@H](C)O)C(=O)N[C@@H](CCCN=C(N)N)C(=O)N[C@@H](CCCCN)C(N)=O (H-FGGFTCARKCARK-NH2)	94%	–	–	0.0297 µM	0.00303 µM
C[C@H](NC(=O)CNC(=O)[C@@H](NC(=O)[C@H](Cc1ccccc1)NC(=O)CNC(=O)CNC(=O)[C@@H](N)Cc1ccccc1)[C@@H](C)O)C(=O)N[C@@H](CCCNC(=N)N)C(=O)N[C@@H](CCCCN)C(=O)N[C@@H](CS)C(=O)N[C@@H](C)C(=O)N[C@@H](CCCNC(=N)N)C(=O)N[C@@H](CCCCN)C(=O)N[C@@H](CS)C(N)=O (H-FGGFTGARKCARKC-NH2)	–	–	–	0.0039 µM	0.000471 µM
C[C@H](NC(=O)CNC(=O)[C@@H](NC(=O)[C@H](Cc1ccccc1)NC(=O)CNC(=O)CNC(=O)[C@@H](N)Cc1ccccc1)[C@@H](C)O)C(=O)N[C@@H](CCCN=C(N)N)C(=O)N[C@@H](CCCCN)C(=O)N[C@@H](CS)C(=O)N[C@@H](C)C(=O)N[C@@H](CCCN=C(N)N)C(=O)N[C@@H](CCCCN)C(=O)N[C@@H](CS)C(N)=O (H-FGGFTGARKCARKC-NH2)	105%	–	–	–	–
CC(C)C[C@H](NC(=O)[C@H](CCCCN)NC(=O)[C@H](CCCN=C(N)N)NC(=O)[C@H](C)NC(=O)[C@H](CO)NC(=O)[C@H](CCCCN)NC(=O)[C@H](CCCN=C(N)N)NC(=O)[C@H](C)NC(=O)CNC(=O)[C@@H](NC(=O)[C@H](Cc1ccccc1)NC(=O)CNC(=O)CNC(=O)[C@@H](N)Cc1ccccc1)[C@@H](C)O)C(N)=O (H-FGGFTGARKSARKL-NH2)	105%	–	–	0.00197 µM	0.00052 µM
C[C@H](NC(=O)[C@H](CO)NC(=O)[C@H](CCCCN)NC(=O)[C@H](CCCNC(=N)N)NC(=O)[C@H](CS)NC(=O)CNC(=O)[C@@H](NC(=O)[C@H](Cc1ccccc1)NC(=O)CNC(=O)CNC(=O)[C@@H](N)Cc1ccccc1)[C@@H](C)O)C(=O)N[C@@H](CCCNC(=N)N)C(=O)N[C@@H](CCCCN)C(=O)N[C@@H](CS)C(N)=O (H-FGGFTGCRKSARKC-NH2)	–	–	–	0.0223 µM	0.0372 µM
C[C@H](NC(=O)[C@H](CO)NC(=O)[C@H](CCCCN)NC(=O)[C@H](CCCN=C(N)N)NC(=O)[C@H](CS)NC(=O)CNC(=O)[C@@H](NC(=O)[C@H](Cc1ccccc1)NC(=O)CNC(=O)CNC(=O)[C@@H](N)Cc1ccccc1)[C@@H](C)O)C(=O)N[C@@H](CCCN=C(N)N)C(=O)N[C@@H](CCCCN)C(=O)N[C@@H](CS)C(N)=O (H-FGGFTGCRKSARKC-NH2)	101%	–	–	–	–
C[C@@H](O)[C@H](NC(=O)[C@H](Cc1ccccc1)NC(=O)CNC(=O)CNC(=O)[C@@H](N)Cc1ccccc1)C(=O)NCC(=O)N[C@@H](CS)C(=O)N[C@@H](CCCN=C(N)N)C(=O)N[C@@H](CCCCN)C(=O)N[C@@H](CO)C(=O)N[C@@H](CS)C(=O)N[C@@H](CCCN=C(N)N)C(=O)N[C@@H](CCCCN)C(N)=O (H-FGGFTGCRKSCRK-NH2)	99%	–	–	0.0263 µM	0.0087 µM
C[C@H](NC(=O)[C@H](CO)NC(=O)[C@H](CCCCN)NC(=O)[C@H](CCCN=C(N)N)NC(=O)[C@H](C)NC(=O)[C@@H]1CSSC[C@H](N)C(=O)N[C@@H](Cc2ccccc2)C(=O)NCC(=O)NCC(=O)N[C@@H](Cc2ccccc2)C(=O)N[C@@H]([C@@H](C)O)C(=O)N1)C(=O)N[C@@H](CCCN=C(N)N)C(=O)N[C@@H](CCCCN)C(N)=O (HELM PEPTIDE1{C.F.G.G.F.T.C.A.R.K.S.A.R.K.[am]}$PEPTIDE1,PEPTIDE1,1:R3-7:R3$$$V2.0)	18%	–	–	–	–
C[C@@H]1NC(=O)CNC(=O)[C@H]([C@@H](C)O)NC(=O)[C@H](Cc2ccccc2)NC(=O)CNC(=O)CNC(=O)[C@H](Cc2ccccc2)NC(=O)[C@@H](N)CSSC[C@@H](C(=O)N[C@@H](C)C(=O)N[C@@H](CCCN=C(N)N)C(=O)N[C@@H](CCCCN)C(N)=O)NC(=O)[C@H](CCCCN)NC(=O)[C@H](CCCN=C(N)N)NC1=O (HELM PEPTIDE1{C.F.G.G.F.T.G.A.R.K.C.A.R.K.[am]}$PEPTIDE1,PEPTIDE1,1:R3-11:R3$$$V2.0)	81%	–	–	–	–
C[C@@H]1NC(=O)CNC(=O)[C@H]([C@@H](C)O)NC(=O)[C@H](Cc2ccccc2)NC(=O)CNC(=O)CNC(=O)[C@H](Cc2ccccc2)NC(=O)[C@@H](N)CSSC[C@@H](C(=O)N[C@@H](CCCNC(=N)N)C(=O)N[C@@H](CCCCN)C(N)=O)NC(=O)[C@H](CO)NC(=O)[C@H](CCCCN)NC(=O)[C@H](CCCNC(=N)N)NC1=O (HELM PEPTIDE1{C.F.G.G.F.T.G.A.R.K.S.C.R.K.[am]}$PEPTIDE1,PEPTIDE1,1:R3-12:R3$$$V2.0)	–	–	–	0.439 µM	0.387 µM
C[C@H](NC(=O)[C@H](CO)NC(=O)[C@H](CCCCN)NC(=O)[C@H](CCCNC(=N)N)NC(=O)[C@@H]1CSSC[C@H](N)C(=O)N[C@@H](Cc2ccccc2)C(=O)NCC(=O)NCC(=O)N[C@@H](Cc2ccccc2)C(=O)N[C@@H]([C@@H](C)O)C(=O)NCC(=O)N1)C(=O)N[C@@H](CCCNC(=N)N)C(=O)N[C@@H](CCCCN)C(N)=O (HELM PEPTIDE1{C.F.G.G.F.T.G.C.R.K.S.A.R.K.[am]}$PEPTIDE1,PEPTIDE1,1:R3-8:R3$$$V2.0)	–	–	–	> 10 µM	0.874 µM
C[C@H](NC(=O)[C@@H]1CSSC[C@H](NC(=O)[C@@H](NC(=O)[C@H](Cc2ccccc2)NC(=O)CNC(=O)CNC(=O)[C@@H](N)Cc2ccccc2)[C@@H](C)O)C(=O)N[C@@H](C)C(=O)N[C@@H](CCCNC(=N)N)C(=O)N[C@@H](CCCCN)C(=O)N1)C(=O)N[C@@H](CCCNC(=N)N)C(=O)N[C@@H](CCCCN)C(N)=O (HELM PEPTIDE1{F.G.G.F.T.C.A.R.K.C.A.R.K.[am]}$PEPTIDE1,PEPTIDE1,6:R3-10:R3$$$V2.0)	99%	–	–	0.0313 µM	0.000833 µM
C[C@H](NC(=O)CNC(=O)[C@@H](NC(=O)[C@H](Cc1ccccc1)NC(=O)CNC(=O)CNC(=O)[C@@H](N)Cc1ccccc1)[C@@H](C)O)C(=O)N[C@@H](CCCNC(=N)N)C(=O)N[C@@H](CCCCN)C(=O)N[C@H]1CSSC[C@@H](C(N)=O)NC(=O)[C@H](CCCCN)NC(=O)[C@H](CCCNC(=N)N)NC(=O)[C@H](C)NC1=O (HELM PEPTIDE1{F.G.G.F.T.G.A.R.K.C.A.R.K.C.[am]}$PEPTIDE1,PEPTIDE1,10:R3-14:R3$$$V2.0)	–	–	–	0.00437 µM	0.000122 µM
C[C@H](NC(=O)CNC(=O)[C@@H](NC(=O)[C@H](Cc1ccccc1)NC(=O)CNC(=O)CNC(=O)[C@@H](N)Cc1ccccc1)[C@@H](C)O)C(=O)N[C@@H](CCCN=C(N)N)C(=O)N[C@@H](CCCCN)C(=O)N[C@H]1CSSC[C@@H](C(N)=O)NC(=O)[C@H](CCCCN)NC(=O)[C@H](CCCN=C(N)N)NC(=O)[C@H](C)NC1=O (HELM PEPTIDE1{F.G.G.F.T.G.A.R.K.C.A.R.K.C.[am]}$PEPTIDE1,PEPTIDE1,10:R3-14:R3$$$V2.0)	99%	–	–	–	–
C[C@@H]1NC(=O)[C@H](CO)NC(=O)[C@H](CCCCN)NC(=O)[C@H](CCCNC(=N)N)NC(=O)[C@@H](NC(=O)CNC(=O)[C@@H](NC(=O)[C@H](Cc2ccccc2)NC(=O)CNC(=O)CNC(=O)[C@@H](N)Cc2ccccc2)[C@@H](C)O)CSSC[C@@H](C(N)=O)NC(=O)[C@H](CCCCN)NC(=O)[C@H](CCCNC(=N)N)NC1=O (HELM PEPTIDE1{F.G.G.F.T.G.C.R.K.S.A.R.K.C.[am]}$PEPTIDE1,PEPTIDE1,7:R3-14:R3$$$V2.0)	–	–	–	0.025 µM	0.00497 µM
C[C@@H]1NC(=O)[C@H](CO)NC(=O)[C@H](CCCCN)NC(=O)[C@H](CCCN=C(N)N)NC(=O)[C@@H](NC(=O)CNC(=O)[C@@H](NC(=O)[C@H](Cc2ccccc2)NC(=O)CNC(=O)CNC(=O)[C@@H](N)Cc2ccccc2)[C@@H](C)O)CSSC[C@@H](C(N)=O)NC(=O)[C@H](CCCCN)NC(=O)[C@H](CCCN=C(N)N)NC1=O (HELM PEPTIDE1{F.G.G.F.T.G.C.R.K.S.A.R.K.C.[am]}$PEPTIDE1,PEPTIDE1,7:R3-14:R3$$$V2.0)	95%	–	–	–	–
